# Source: ChEMBL document CHEMBL1142304, “Synthesis and biological activity of phosphonate analogues and geometric isomers of the highly potent phosphoantigen (E)-1-hydroxy-2-methylbut-2-enyl 4-diphosphate” (J Med Chem, 2008)
# The source made the active and inactive calls. The rule behind the calls is not given here.
# Assays:
# [1] = Agonist activity at human Vgamma9Vdelta2 receptor expressed in T cells assessed as stimulation of TNFalpha release by ELISA; type: functional, cell-based; details: T-cell
# [2] = Chemical stability assessed as degradation in 3% H2O2 at 60 degC after 2 hrs; type: physicochemical; details: read-out: Activity
# Summary of the method: (§1)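 Pyrophosphate analogue tested as 0.3 mM solution and pyrophosphonate analogue as 0.5 mM solution under the stated temperature, 0.1 N HCl or H2O2 stress. Degradation was measured by ionic chromatography with conductometric detection and estimated as % of relative area.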
# [3] = Chemical stability at 4 degC after 7 days; type: physicochemical; details: 168 h; summary of the method: as §1
# T-cell [4] = assay: Effect on proliferation of human T cell expressing Vgamma9Vdelta2 receptor in cynomolgus monkey co-treated with IL2 assessed as circulating T cells in blood at 10 mg/kg, iv; type: functional, organism-based; set-up: dose 10 mg/kg
# Summary of the method: (§2)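 Purpose-bred cynomolgus monkeys (7 male, 7 female, 1.8–3.5 kg) got an i.v. bolus in Ringer lactate, with IL-2 0.6 M IU s.c. daily for 5 days. Blood was taken predose and on days 4, 5, 7, 11 and 14. Whole-blood flow cytometry used anti-Vγ9, CD3 and CD69 staining, red-cell lysis and counting fluorospheres for absolute counts.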
# T-cell [5] = assay: Effect on proliferation of human T cell expressing Vgamma9Vdelta2 receptor in cynomolgus monkey co-treated with IL2 assessed as circulating T cells in blood at 5 mg/kg, iv; type: functional, organism-based; set-up: dose 5 mg/kg; summary of the method: as §2
# T-cell [6] = assay: Effect on proliferation of human T cell expressing Vgamma9Vdelta2 receptor in cynomolgus monkey co-treated with IL2 assessed as circulating T cells in blood at 0.02 mg/kg, iv; type: functional, organism-based; set-up: dose 0.02 mg/kg
# Summary of the method: (§3)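 Cynomolgus monkeys were dosed i.v. in Ringer lactate, either as a 30 min infusion (50 mL) or as a bolus depending on the series, with IL-2 0.6 M IU s.c. daily for 5 days. Blood was sampled predose and on days 4, 5, 7, 11 and 14. Circulating γδ-cells were counted by flow cytometry (Vγ9/CD3/CD69 staining, counting beads).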
# [7] = Effect on proliferation of human T cell expressing Vgamma9Vdelta2 receptor in cynomolgus monkey co-treated with IL2 assessed as circulating T cells in blood at 2.5 mg/kg, iv; type: functional; summary of the method: as §3
# Rattus norvegicus = assay: Drug level in iv dosed rat assessed as recovered compound after 7 days; type: ADME, organism-based; details: in vivo, 168 h
# [8] = Chemical stability assessed as degradation at 60 degC after 24 hrs; type: physicochemical; details: read-out: Activity; summary of the method: as §1
# [9] = Drug level in iv dosed rat assessed as excreted compound in urine; type: ADME, organism-based; details: read-out: Drug uptake
# [10] = Chemical stability assessed as degradation at 25 degC after 7 days; type: physicochemical; details: 168 h; summary of the method: as §1
structure (smiles),measurement,setting,value
C/C(=C/CO)CCP(=O)(O)OP(=O)(O)O,EC50,[1],> 100000 nM
C/C(=C/CO)COP(=O)(O)OP(=O)(O)O,EC50,[1],> 100000 nM
C/C(=C/CO)CCP(=O)(O)O,EC50,[1],> 100000 nM
C/C(=C\COP(=O)(O)OP(=O)(O)O)CO,degraded at 2 h,[2],4%
same,Stability,[3],Stable
same,Activity,T-cell [4],Active
same,Activity,T-cell [5],Active
same,Activity,T-cell [6],Active
same,Activity,[7],40%
same,Drug uptake,Rattus norvegicus,80%
same,degraded at 24 h,[8],14%
same,dose excreted,[9],50%
same,EC50,[1],0.39 nM
same,degradation,[10],5%
C/C(=C/COP(=O)(O)OP(=O)(O)O)CO,EC50,[1],252 nM
CC(O)(CBr)CCOP(=O)(O)OP(=O)(O)O (configuration not stated) [BROMOHYDRIN PYROPHOSPHATE],EC50,[1],23.9 nM
C/C(=C\CO)COP(=O)(O)OP(=O)(O)O,EC50,[1],93.5 nM
